Experimental data from ChEMBL document CHEMBL3271936, “Biologically oriented organic sulfur chemistry. 14. Antiinflammatory properties of some aryl sulfides, sulfoxides, and sulfones” (J Med Chem, 1976).
The source made the active and inactive calls. The calls are words filed in the database; no cut-off is given here.

Columns and labels:
Rattus norvegicus [1] = assay: Antiinflammatory activity in Holtzman rat assessed as inhibition of carrageenan-induced paw edema at 50 mg/kg, po administered at 0.5 and 2.5 hrs prior to carrageenan-challenge relative to control; type: functional; conditions: Holtzmann
Method in brief: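 Carrageenan paw-edema assay in male or female Holtzman rats (180–190 g), five per group. Compound given orally at 50 mg/kg twice, at 2.5 h and 0.5 h before carrageenan injection into the hind paw. Inhibition of edema is expressed as percent versus controls.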

Rattus norvegicus [2] = assay: Antiinflammatory activity in Holtzman rat assessed as inhibition of UV radiation-induced erythema at 50 mg/kg, po relative to control; type: functional; conditions: Holtzmann
Mus musculus [3] = assay: Antiinflammatory activity in mouse assessed as inhibition of carrageenan-induced edema at 30 mg/kg relative to control; type: functional
Mus musculus [4] = assay: Toxicity in mouse assessed as mortality at >= 0.3 g/kg, ip; type: organism-based; conditions: in vivo, 300 mg/kg
Method in brief: (§1)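 Mice dosed intraperitoneally at two dose levels, three animals per compound (rarely two). The approximate lethal range was taken as survival at the lower dose and death at the higher, in g/kg. Dose brackets were 0.1–0.3, 0.3–1.0, and >1.0.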

Rattus norvegicus [5] = assay: Antiinflammatory activity in specific pathogen-free Alderley Park 1 rat assessed as inhibition of adjuvant-induced swelling at 25 mg/kg/day, po treated for 2 days prior to adjuvant-challenge followed by compound administration for 18 days; type: functional, organism-based
Method in brief: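 Adjuvant arthritis assay in rats. Oral dosing at 25 mg/kg per day begins 2 days before adjuvant and continues 18 days after it, for 20 days in total.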

Mus musculus [6] = assay: Toxicity in mouse assessed as mortality up to 0.3 g/kg, ip; type: organism-based; conditions: in vivo, 300 mg/kg; method in brief: as §1
Rattus norvegicus [7] = assay: Antiinflammatory activity in Holtzman rat assessed as inhibition of UV radiation-induced erythema at 25 mg/kg, po relative to control; type: functional; conditions: Holtzmann
Rattus norvegicus [8] = assay: Antiinflammatory activity in Holtzman rat assessed as inhibition of carrageenan-induced paw edema at 35 mg/kg, po relative to control; type: functional; conditions: Holtzmann
Rattus norvegicus [9] = assay: Antiinflammatory activity in po dosed Holtzman rat assessed as inhibition of UV radiation-induced erythema; type: functional; conditions: Holtzmann

Row | Compound | inhibition in vivo at 50 mg/kg (Rattus norvegicus [1]) [%] | inhibition in vivo at 50 mg/kg (Rattus norvegicus [2]) [%] | Activity (Mus musculus [4]) | other results
1 | CC(=O)Oc1ccccc1C(=O)O [ASPIRIN] | < 20 | 50 | – | –
2 | NCCSSc1ccccc1C(=O)O | – | – | – | inhibition in vivo at 30 mg/kg (Mus musculus [3]): 40%
3 | O=C(O)Cc1ccccc1Sc1ccccc1 | 23 | 51 | Toxic | inhibition (Rattus norvegicus [5]): inactive
4 | O=C(O)c1ccccc1Sc1cccc(C(F)(F)F)c1 | 18 | 43 | – | Activity (Mus musculus [6]): Non-toxic; inhibition in vivo at 25 mg/kg (Rattus norvegicus [7]): 0%
5 | CC(C(=O)O)c1ccccc1[S+]([O-])c1ccccc1 (configuration not stated) | 8 | 7 | – | –
6 | O=C(O)c1ccccc1S(=O)(=O)c1cccc(C(F)(F)F)c1 | – | 23 | Toxic | inhibition in vivo at 35 mg/kg (Rattus norvegicus [8]): 6%
7 | O=C(O)Cc1ccccc1[S+]([O-])c1ccccc1 (configuration not stated) | 30 | 23 | Toxic | inhibition (Rattus norvegicus [5]): inactive
8 | Cc1cccc(Sc2ccccc2C(=O)O)c1C | 15 | 26 | Toxic | –
9 | Cc1cccc(S(=O)(=O)c2ccccc2C(=O)O)c1C | 0 | 27 | Toxic | –
10 | Cc1cccc([S+]([O-])c2ccccc2C(=O)O)c1C (configuration not stated) | 15 | 0 | – | –
11 | O=C(O)c1ccccc1[S+]([O-])c1cccc(C(F)(F)F)c1 (configuration not stated) | 4 | 2 | Toxic | –
12 | O=C(O)c1ccccc1S(=O)(=O)c1ccccc1 | 15 | 0 | Toxic | –
13 | CC(C(=O)O)c1ccccc1Sc1ccccc1 (configuration not stated) | 14 | 33 | Toxic | –
14 | CCCCC1C(=O)N(c2ccccc2)N(c2ccccc2)C1=O [PHENYLBUTAZONE] | 50 | – | – | ED50 (Rattus norvegicus [9]): 5 mg/kg
15 | O=C(O)c1ccccc1[S+]([O-])c1ccccc1 (configuration not stated) | 19 | 0 | Toxic | –
